How the values were obtained:
EKVX [1] = assay: Antiproliferative activity against human EKVX cells assessed as cell growth at 0.00000001 M incubated for 48 hrs by SRB assay relative to control; assay type: functional; settings: dose 10 nM, read-out: Activity
Summary of the method: (§1)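 NCI-60 five-dose screen (10^-4 to 10^-8 M). Cells grown in RPMI 1640 with 5% FBS and 2 mM L-glutamine, plated at 5,000-40,000 cells/well and preincubated 24 h. Drug given from DMSO stock, then 48 h at 37 °C, 5% CO2. For adherent lines, cells fixed with cold TCA, SRB-stained and read at 515 nm. Percent growth taken against time-zero and untreated control.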

SK-MEL-5 [2] = assay: Antiproliferative activity against human SK-MEL-5 cells assessed as cell growth at 0.000001 M incubated for 48 hrs by SRB assay relative to control; assay type: functional; settings: read-out: Activity
KM12 [3] = assay: Antiproliferative activity against human KM12 cells assessed as cell growth at 0.0000001 M incubated for 48 hrs by SRB assay relative to control; assay type: functional; settings: dose 100 nM, read-out: Activity
SN12C = assay: Antiproliferative activity against human SN12C cells assessed as cell growth at 0.000001 M incubated for 48 hrs by SRB assay relative to control; assay type: functional; settings: read-out: Activity
NCI/ADR-RES = assay: Antiproliferative activity against human NCI/ADR-RES cells assessed as cell growth at 0.000001 M incubated for 48 hrs by SRB assay relative to control; assay type: functional; settings: read-out: Activity
CAKI-1 = assay: Antiproliferative activity against human CAKI-1 cells assessed as cell growth at 0.0001 M incubated for 48 hrs by SRB assay relative to control; assay type: functional; settings: read-out: Activity
Summary of the method: (§2)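 NCI-60 five-dose screen over 10^-4–10^-8 M (10-fold dilutions). Cells grown in RPMI 1640 with 5% FBS and 2 mM L-glutamine, seeded at 5,000–40,000 cells/well and preincubated 24 h. Drug from DMSO stock, 48 h at 37 °C, 5% CO2. Adherent cells TCA-fixed and stained with 0.4% SRB; A515 read. Percent growth = (Ti−Tz)/(C−Tz)×100, or (Ti−Tz)/Tz×100 when Ti<Tz.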

SK-MEL-28 = assay: Growth inhibition against human SK-MEL-28 cells incubated for 48 hrs by sulforhodamine B assay; assay type: functional
Hs-578T = assay: Antiproliferative activity against human Hs-578T cells assessed as cell growth at 0.0001 M incubated for 48 hrs by SRB assay relative to control; assay type: functional; settings: read-out: Activity
Summary of the method: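 NCI-60 five-dose mode, 10^-4 to 10^-8 M in 10-fold steps. RPMI 1640, 5% FBS, 2 mM L-glutamine; 24 h preincubation, then 48 h drug exposure at 37 °C. Stocks in DMSO at 400× the top concentration, diluted in medium with gentamicin. TCA fixation, SRB staining, absorbance at 515 nm. Percent growth from time-zero (Tz), control (C) and test (Ti) readings.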

CCRF-CEM = assay: Antiproliferative activity against human CCRF-CEM cells assessed as cell growth at 0.0001 M incubated for 48 hrs by SRB assay relative to control; assay type: functional; settings: read-out: Activity; summary of the method: as §2
BT-549 = assay: Antiproliferative activity against human BT-549 cells assessed as cell growth at 0.00000001 M incubated for 48 hrs by SRB assay relative to control; assay type: functional; settings: dose 10 nM, read-out: Activity; summary of the method: as §2
A549 = assay: Antiproliferative activity against human A549 cells assessed as cell growth at 0.00000001 M incubated for 48 hrs by SRB assay relative to control; assay type: functional; settings: dose 10 nM, read-out: Activity; summary of the method: as §2
OVCAR-5 = assay: Antiproliferative activity against human OVCAR-5 cells assessed as cell growth at 0.00000001 M incubated for 48 hrs by SRB assay relative to control; assay type: functional; settings: dose 10 nM, read-out: Activity
SNB-75 [4] = assay: Antiproliferative activity against human SNB-75 cells assessed as cell growth at 0.0001 M incubated for 48 hrs by SRB assay relative to control; assay type: functional; settings: read-out: Activity
KM12 [5] = assay: Antiproliferative activity against human KM12 cells assessed as cell growth at 0.000001 M incubated for 48 hrs by SRB assay relative to control; assay type: functional; settings: read-out: Activity
HEK293 = assay: Cytotoxicity against human HEK293 cells assessed as reduction in cell viability at 0.00000001 M incubated for 48 hrs by MTT colorimetric assay relative to control; assay type: toxicity, cell-based; settings: hek293, 48 h, 0.01 µM, dose 10 nM
TK-10 = assay: Antiproliferative activity against human TK-10 cells assessed as cell growth at 0.00001 M incubated for 48 hrs by SRB assay relative to control; assay type: functional; settings: read-out: Activity
KM12 [6] = assay: Antiproliferative activity against human KM12 cells assessed as cell growth at 0.00001 M incubated for 48 hrs by SRB assay relative to control; assay type: functional; settings: read-out: Activity
NCI-H226 = assay: Antiproliferative activity against human NCI-H226 cells assessed as cell growth inhibition by measuring lethal concentration incubated for 48 hrs by sulforhodamine B assay; assay type: functional; settings: read-out: LC50 (the source's name)
MDA-MB-231 = assay: Growth inhibition against human MDA-MB-231 cells incubated for 48 hrs by sulforhodamine B assay; assay type: functional
A498 [7] = assay: Antiproliferative activity against human A498 cells assessed as cell growth inhibition by measuring lethal concentration incubated for 48 hrs by sulforhodamine B assay; assay type: functional; settings: read-out: LC50 (the source's name)
NCI-H460 [8] = assay: Growth inhibition against human NCI-H460 cells incubated for 48 hrs by sulforhodamine B assay; assay type: functional
HCT-15 [9] = assay: Antiproliferative activity against human HCT-15 cells assessed as cell growth at 0.00001 M incubated for 48 hrs by SRB assay relative to control; assay type: functional; settings: read-out: Activity; summary of the method: as §1
SK-MEL-5 [10] = assay: Antiproliferative activity against human SK-MEL-5 cells assessed as cell growth at 0.0000001 M incubated for 48 hrs by SRB assay relative to control; assay type: functional; settings: dose 100 nM, read-out: Activity
NCI-H460 [11] = assay: Antiproliferative activity against human NCI-H460 cells assessed as cell growth at 0.00001 M incubated for 48 hrs by SRB assay relative to control; assay type: functional; settings: read-out: Activity
HT-29 = assay: Antiproliferative activity against human HT-29 cells assessed as cell growth at 0.0000001 M incubated for 48 hrs by SRB assay relative to control; assay type: functional; settings: dose 100 nM, read-out: Activity; summary of the method: as §1
EKVX [12] = assay: Growth inhibition against human EKVX cells incubated for 48 hrs by sulforhodamine B assay; assay type: functional
DU-145 [13] = assay: Antiproliferative activity against human DU-145 cells assessed as cell growth inhibition by measuring lethal concentration incubated for 48 hrs by sulforhodamine B assay; assay type: functional; settings: read-out: LC50 (the source's name)
HCT-15 [14] = assay: Antiproliferative activity against human HCT-15 cells assessed as cell growth at 0.00000001 M incubated for 48 hrs by SRB assay relative to control; assay type: functional; settings: dose 10 nM, read-out: Activity; summary of the method: as §1
A498 [15] = assay: Antiproliferative activity against human A498 cells assessed as cell growth at 0.0000001 M incubated for 48 hrs by SRB assay relative to control; assay type: functional; settings: dose 100 nM, read-out: Activity; summary of the method: as §2
SNB-75 [16] = assay: Growth inhibition against human SNB-75 cells incubated for 48 hrs by sulforhodamine B assay; assay type: functional
IGROV-1 = assay: Antiproliferative activity against human IGROV-1 cells assessed as cell growth inhibition by measuring lethal concentration incubated for 48 hrs by sulforhodamine B assay; assay type: functional; settings: read-out: LC50 (the source's name)
OVCAR-8 = assay: Antiproliferative activity against human OVCAR-8 cells assessed as cell growth at 0.000001 M incubated for 48 hrs by SRB assay relative to control; assay type: functional; settings: read-out: Activity
DU-145 [17] = assay: Growth inhibition against human DU-145 cells assessed as total growth inhibitory concentration incubated for 48 hrs by sulforhodamine B assay; assay type: functional

c1ccc(Cn2cnc3ccc(-c4nc(-c5ccc6c(c5)ncn6C5CCCCC5)cn5ccnc45)cc32)cc1
growth at 0.01 µM (EKVX [1]): 89%
growth at 1 µM (SK-MEL-5 [2]): 80%
growth at 0.1 µM (KM12 [3]): 98%
growth at 1 µM (SN12C): 95%
growth at 1 µM (NCI/ADR-RES): 84%
growth at 100 µM (CAKI-1): 23%
GI50 (SK-MEL-28): 2430 nM
growth at 100 µM (Hs-578T): 12%
growth at 100 µM (CCRF-CEM): 9%
growth at 0.01 µM (BT-549): 85%
growth at 0.01 µM (A549): 105%
growth at 0.01 µM (OVCAR-5): 89%
growth at 100 µM (SNB-75 [4]): -47%
growth at 1 µM (KM12 [5]): 93%
Activity (HEK293): 12.08%
growth at 10 µM (TK-10): 11%
growth at 10 µM (KM12 [6]): -41%
CC50 (NCI-H226): > 100000 nM
GI50 (MDA-MB-231): 1680 nM
CC50 (A498 [7]): 6850 nM
GI50 (NCI-H460 [8]): 2300 nM
growth at 10 µM (HCT-15 [9]): -13%
growth at 0.1 µM (SK-MEL-5 [10]): 106%
growth at 10 µM (NCI-H460 [11]): -32%
growth at 0.1 µM (HT-29): 97%
GI50 (EKVX [12]): 1750 nM
CC50 (DU-145 [13]): > 100000 nM
growth at 0.01 µM (HCT-15 [14]): 92%
growth at 0.1 µM (A498 [15]): 101%
GI50 (SNB-75 [16]): 1190 nM
CC50 (IGROV-1): > 100000 nM
growth at 1 µM (OVCAR-8): 102%
TGI (DU-145 [17]): 2100 nM

COc1ccc(-c2cn3ccnc3c(-c3ccc4ncn(C5CCCCC5)c4c3)n2)cc1
growth at 0.01 µM (EKVX [1]): 87%
growth at 1 µM (SK-MEL-5 [2]): 41%
growth at 0.1 µM (KM12 [3]): 99%
growth at 1 µM (SN12C): 66%
growth at 1 µM (NCI/ADR-RES): 38%
growth at 100 µM (CAKI-1): 26%
GI50 (SK-MEL-28): 2100 nM
growth at 100 µM (Hs-578T): -3%
growth at 100 µM (CCRF-CEM): 22%
growth at 0.01 µM (BT-549): 8%
growth at 0.01 µM (A549): 102%
growth at 0.01 µM (OVCAR-5): 86%
growth at 100 µM (SNB-75 [4]): 11%
growth at 1 µM (KM12 [5]): 57%
Activity (HEK293): 13.96%
growth at 10 µM (TK-10): 13%
growth at 10 µM (KM12 [6]): 5%
CC50 (NCI-H226): > 100000 nM
GI50 (MDA-MB-231): 2830 nM
CC50 (A498 [7]): > 100000 nM
GI50 (NCI-H460 [8]): 622 nM
growth at 10 µM (HCT-15 [9]): 9%
growth at 0.1 µM (SK-MEL-5 [10]): 100%
growth at 10 µM (NCI-H460 [11]): 4%
growth at 0.1 µM (HT-29): 92%
GI50 (EKVX [12]): 3040 nM
CC50 (DU-145 [13]): > 100000 nM
growth at 0.01 µM (HCT-15 [14]): 94%
growth at 0.1 µM (A498 [15]): 92%
GI50 (SNB-75 [16]): 733 nM
CC50 (IGROV-1): > 100000 nM
growth at 1 µM (OVCAR-8): 92%
TGI (DU-145 [17]): > 100000 nM
